According to publication PMC3791136 (Journal of the American Chemical Society, 2013):

System: A2780 cells
Assay: Cytotoxicity with ER stress inhibitor salubrinal
Type: cell-based
Conditions: salubrinal 10 μM
Procedure, shortened: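 A2780 cells given the test compound alone or co-administered with salubrinal (10 μM, an ER stress inhibitor). IC50 values were compared with and without inhibitor, with cisplatin run alongside.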

`N.N.[Cl][Pt][Cl]` [cisplatin] was tested, and the “effect of salubrinal on toxicity” value was “limited effect”.
